Source: PubChem
S100A4 MyoIIA = inhibitors of S100A4-myosin IIA peptide binding, primary screen, biochemical, fluorescence polarization, TAMRA-MyoIIA peptide. inhibition, % at 10.7 µM. AID 652163, 2013. 360,000 tested, 0.14% active;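 active = mean inhibition of at least 70% across replicates, with every replicate also reaching that level; inconclusive = mean inhibition reaches 70% but some replicates fall short; inactive = mean inhibition below 70%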
Target sequence (P26447 whole entry, looked up): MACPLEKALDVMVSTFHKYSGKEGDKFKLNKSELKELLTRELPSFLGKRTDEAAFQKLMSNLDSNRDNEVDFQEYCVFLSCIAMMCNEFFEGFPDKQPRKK
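Test system: S100A4 monomer protein; Medium: HEPES pH 7.2 with CaCl2, KCl, NaCl, DTT, Triton; Probe or stimulus: TAMRA-labelled myosin IIA heavy-chain peptide probe, 5 nM; Doses: one dose per compound; Times: polarization read 5 min after assay mix addition, stable 5–60 min; Benchmarks: neutral control DMSO, positive control TFP.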
SIRT5 block = SIRT5 desuccinylase inhibitors, primary screen, biochemical, fluorescence imaging, single point, set 5 | Purified SirT5, succinyl-peptide AMC, trypsin-coupled fluorescence | 330,000 tested, 1.1% active | NAD-dependent protein deacylase sirtuin-5, mitochondrial (Homo sapiens), Q9NXA8 | inhibition, % at 15 µM; in the data active = inhibition above about 15%; inconclusive = no clear call, values can overlap the other calls
ERAP1 inh = human ERAP1 aminopeptidase inhibitors, primary screen, biochemical, single point, plate reader; AID 652197, 2013; recombinant ERAP1, Leu-AMC fluorescence, 60 min; 340,000 tested, 0.15% active; Endoplasmic reticulum aminopeptidase 1 (Homo sapiens), Q9NZ08; inhibition, % at 10.7 µM;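 active = mean replicate inhibition of at least 30%, or all replicates individually reaching that 30% level; inactive = mean below 30% and not every replicate reaching it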;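 note: 0% = neutral control wells and 100% = L-leucinethiol positive control wells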
AF4-AF9 inh = inhibitors of AF4 peptide binding to AF9, primary screen, biochemical, AlphaScreen, biotin-AF4 peptide, FLAG-AF9, single point; Protein AF-9 (Homo sapiens), P42568; inhibition, % at 10 µM; 350,000 tested, 0.47% active;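 active = every replicate reaching a set inhibition limit, whatever the replicate mean, cut at about 25% in these data; inconclusive = mean inhibition reaches that limit but some replicates miss it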;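 note: 0% = plate neutral control median and 100% = total signal loss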
Ecoli rRNA inh = reduced GFP signal of wild-type E. coli, primary screen, bacterial rRNA inhibitor project, GFP/RFP fluorescence, OD600, single point; GFP signal change (wild-type ribosome), % (test concentration not listed); E. coli WT GFP vs humanized-ribosome RFP mutants, 24 h; stronger effect = lower value; DMSO median 0, no signal -100; 350,000 tested, 1.6% active;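 active = significant combined selectivity score with lowered wild-type GFP, culture density cut under 30%, mutant RFP and density less affected; inactive = any of these conditions unmet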
E-selectin induc = E-selectin induction in HUVECs, primary screen, imaging, HUVEC, immunofluorescence imaging, single point; 260,000 tested, 0.37% active; P16581; normalized: neutral wells 0, TNF-alpha wells 100; activation, % at 7.58 µM;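 active = mean E-selectin-positive cell signal at least 10% of the positive control, reached in at least 60% of replicates, without over 20% cell loss; inconclusive = no rule given, readout overlaps actives, possibly toxicity-flagged; inactive = the rest, including those meeting only one limit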
Target sequence (P16581 whole entry, looked up): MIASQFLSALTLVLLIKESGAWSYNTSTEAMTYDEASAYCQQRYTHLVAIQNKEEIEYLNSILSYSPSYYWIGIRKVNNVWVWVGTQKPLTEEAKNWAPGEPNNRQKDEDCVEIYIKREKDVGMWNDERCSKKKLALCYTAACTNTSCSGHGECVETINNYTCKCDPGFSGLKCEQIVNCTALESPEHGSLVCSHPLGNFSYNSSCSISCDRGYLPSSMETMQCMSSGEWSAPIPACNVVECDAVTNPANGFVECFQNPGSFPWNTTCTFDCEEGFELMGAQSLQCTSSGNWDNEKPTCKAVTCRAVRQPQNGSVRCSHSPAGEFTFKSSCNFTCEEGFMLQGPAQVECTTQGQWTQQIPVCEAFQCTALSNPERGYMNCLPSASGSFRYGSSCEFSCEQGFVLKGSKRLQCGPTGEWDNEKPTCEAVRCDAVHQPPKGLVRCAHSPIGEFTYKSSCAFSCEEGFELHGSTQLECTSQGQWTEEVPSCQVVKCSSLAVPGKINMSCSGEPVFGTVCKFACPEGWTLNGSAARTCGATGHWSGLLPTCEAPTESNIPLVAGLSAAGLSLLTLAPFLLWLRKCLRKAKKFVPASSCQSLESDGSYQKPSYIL
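Test system – human umbilical vein endothelial cells (HUVEC), E-selectin induction · Input – 3,000 HUVEC seeded per well · Buffer or medium – EGM-2, gelatin · Compound dosing – single-point compound dose · Detection – immunofluorescence imaging · Measure – percent E-selectin-positive cells · Controls – TNF-alpha high, DMSO low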
* hit, by the source's call. Shown are actives, neighbours in structure and some others; about 3.4% of the full set was active somewhere.

Results for C[C@H](CO)N1C[C@H](C)[C@@H](CN(C)S(C)(=O)=O)Oc2ccc(NS(=O)(=O)c3cccs3)cc2C1=O ?
S100A4 MyoIIA: -5; SIRT5 block: 0; AF4-AF9 inh: -1; Ecoli rRNA inh: 0; E-selectin induc: 429*

What do the screens show for `COc1ccccc1-c1ccc2c(c1)O[C@H](CN(C)S(=O)(=O)c1ccccc1)[C@@H](C)CN([C@H](C)CO)S2(=O)=O`?
S100A4 MyoIIA: -6; SIRT5 block: 15; ERAP1 inh: -2; AF4-AF9 inh: 2; Ecoli rRNA inh: -4; E-selectin induc: 0

Results for COCC(=O)N1[C@H](C(=O)Nc2ccccc2)[C@@H](CO)[C@@H]2Cn3c(ccc(-c4cccnc4)c3=O)[C@@H]21 ?
S100A4 MyoIIA: 5; SIRT5 block: -21; ERAP1 inh: 4; AF4-AF9 inh: 0; Ecoli rRNA inh: 2; E-selectin induc: -1

How did Cc1ccccc1-c1ccc2c(c1)[C@@H]1C[C@H](N(C)C(=O)c3ccco3)[C@H]([C@H](C)O)CN1CC2 do in these assays?
S100A4 MyoIIA: -7; SIRT5 block: 3; ERAP1 inh: 4; Ecoli rRNA inh: -1; E-selectin induc: 0

What do the screens show for `CC(C)NC(=O)Nc1cccc2c1O[C@H](CN(C)Cc1ccncc1)[C@@H](C)CN([C@H](C)CO)C2=O`?
S100A4 MyoIIA: 0; SIRT5 block: -1; ERAP1 inh: -1; AF4-AF9 inh: -1; Ecoli rRNA inh: -1; E-selectin induc: 81*

How did Cc1ccc(C(=O)OCC(=O)N2CCC(c3ccccc3)=N2)c(C)c1 do in these assays?
S100A4 MyoIIA: -9; SIRT5 block: 0; ERAP1 inh: -1; AF4-AF9 inh: -1; Ecoli rRNA inh: 13; E-selectin induc: -2

Results for COc1cccc(/C=N/NC(=O)Cn2nc(C)c([N+](=O)[O-])c2C)c1O ?
S100A4 MyoIIA: 1; SIRT5 block: 2; ERAP1 inh: -3; AF4-AF9 inh: 0; Ecoli rRNA inh: -6; E-selectin induc: -1

How did C[C@@H]1CN([C@@H](C)CO)C(=O)Cc2cc(NC(=O)Nc3ccc4c(c3)OCO4)ccc2O[C@H]1CN(C)C(=O)Nc1ccc(F)cc1 do in these assays?
Ecoli rRNA inh: -1; E-selectin induc: 0

What do the screens show for `CN1CCN(C(=O)C[C@H]2C=C[C@H](NS(=O)(=O)c3cccc(F)c3)[C@H](CO)O2)CC1`?
S100A4 MyoIIA: 5; SIRT5 block: 4; ERAP1 inh: 0; AF4-AF9 inh: -4; Ecoli rRNA inh: 0; E-selectin induc: 0

What do the screens show for `C[C@H](CO)N1C[C@H](C)[C@H](CN(C)S(=O)(=O)c2cn(C)cn2)Oc2ccc(NS(=O)(=O)c3cccs3)cc2C1=O`?
S100A4 MyoIIA: 3; SIRT5 block: 15*; ERAP1 inh: 0; AF4-AF9 inh: 1; Ecoli rRNA inh: -1; E-selectin induc: -3

How did COc1ccc(NC(=O)Nc2ccc3c(c2)C(=O)N([C@@H](C)CO)C[C@H](C)[C@H](CN(C)Cc2ccc(-c4ccccc4)cc2)O3)cc1 do in these assays?
S100A4 MyoIIA: -47; SIRT5 block: 20*; ERAP1 inh: -2; AF4-AF9 inh: 3; Ecoli rRNA inh: -4; E-selectin induc: 0

How did COc1ccc(CN(C)CC(=O)Nc2c(C)cccc2C)c(OC)c1 do in these assays?
S100A4 MyoIIA: 1; SIRT5 block: 0; ERAP1 inh: 5; AF4-AF9 inh: -1; Ecoli rRNA inh: 2

What do the screens show for `CN1CCN(S(=O)(=O)c2cccc(C(=O)Nc3cc(Cl)ccc3N3CCOCC3)c2)CC1`?
S100A4 MyoIIA: -5; SIRT5 block: 1; ERAP1 inh: 61*; AF4-AF9 inh: 6; Ecoli rRNA inh: -1

What do the screens show for `CN1OC[C@@H]2CN(Cc3ccccc3)[C@H](c3ccc(N4CCCCC4)cc3)C[C@@H]21`?
S100A4 MyoIIA: -15; SIRT5 block: 0; AF4-AF9 inh: 28*; Ecoli rRNA inh: -34; E-selectin induc: -6

Results for C=C(Br)Cn1cnc2ccccc21 ?
S100A4 MyoIIA: -3; SIRT5 block: -2; ERAP1 inh: -1; AF4-AF9 inh: -13; Ecoli rRNA inh: -2

What do the screens show for `CCN(Cc1ccccc1)C(=O)C1CCN(c2ncnc3c2nc2n3CCCCC2)CC1`?
S100A4 MyoIIA: -1; SIRT5 block: 5; ERAP1 inh: 1; AF4-AF9 inh: -4; Ecoli rRNA inh: -25*

Results for CC(=O)c1cccc(NC(=O)C2=CN3CCS(=O)(=O)N=C3C=C2)c1 ?
S100A4 MyoIIA: 8; SIRT5 block: 1; ERAP1 inh: 20; AF4-AF9 inh: -1; Ecoli rRNA inh: 8; E-selectin induc: 75*

How did CSc1nc(C(=O)N2CCCC(C(=O)c3ccc(Cl)cc3)C2)cs1 (centres undefined) do in these assays?
S100A4 MyoIIA: -1; SIRT5 block: 0; ERAP1 inh: 13; AF4-AF9 inh: -4; Ecoli rRNA inh: -31*; E-selectin induc: 0

Results for C[C@H]1CN([C@@H](C)CO)C(=O)c2cccc(NC(=O)CCCCCC(=O)Nc3ccccc3N)c2O[C@@H]1CN(C)Cc1ccc(-c2ccccc2)cc1 ?
S100A4 MyoIIA: -6; SIRT5 block: 17*; ERAP1 inh: -1; AF4-AF9 inh: -1; Ecoli rRNA inh: -3; E-selectin induc: 1

How did C[C@H]1CN([C@@H](C)CO)C(=O)c2cc(C#CCN(C)C)cnc2O[C@H]1CN(C)Cc1ccccc1F do in these assays?
S100A4 MyoIIA: 4; SIRT5 block: 0; ERAP1 inh: 1; AF4-AF9 inh: 3; Ecoli rRNA inh: 1; E-selectin induc: 0

How did O=C1c2oc3ccccc3c(=O)c2C(c2cccc(O)c2)N1CCCN1CCOCC1 (centres undefined) do in these assays?
S100A4 MyoIIA: -2; AF4-AF9 inh: -2; Ecoli rRNA inh: 9; E-selectin induc: 1

Results for COc1ccc(NC(=O)Nc2ccc3c(c2)C(=O)N([C@H](C)CO)C[C@@H](C)[C@H](CN(C)S(C)(=O)=O)OCCCC[C@@H](C)O3)cc1 ?
S100A4 MyoIIA: -9; SIRT5 block: 4; ERAP1 inh: -3; AF4-AF9 inh: 2; Ecoli rRNA inh: 5; E-selectin induc: 0

How did CCNC(=S)N/N=C/c1cccc(C)c1 do in these assays?
S100A4 MyoIIA: 32; SIRT5 block: -2; ERAP1 inh: 2; AF4-AF9 inh: -7; Ecoli rRNA inh: -14*; E-selectin induc: -1
